Key:
[1] = system: Influenza A virus; assay: Antiviral activity against Influenza A virus A/PR/8/34(H1N1) infected in MDCK cells assessed as reduction in virus-induced cytopathic effect after 3 days by microscopic method; type: functional, organism-based, A/Puerto Rico/8/1934(H1N1); settings: Influenza A virus, A/Puerto Rico/8/1934(H1N1), MDCK, 72 h
Outline: (§1)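 Semi-confluent MDCK cells were infected at an MOI of 0.0004 PFU/cell in Ultra-MDCK infection medium with 2 μg/mL TPCK-trypsin, together with compounds. After 3 days at 35 °C, CPE was scored by microscopy and confirmed by MTS formazan viability. EC50 is the concentration giving 50% inhibition of virus-induced CPE. Values are means of two to five independent tests.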

[2] = system: Influenza A virus; assay: Antiviral activity against Influenza A virus A/PR/8/34(H1N1) infected in MDCK cells after 3 days by MTS assay; type: functional, organism-based, A/Puerto Rico/8/1934(H1N1); settings: Influenza A virus, A/Puerto Rico/8/1934(H1N1), MDCK, 72 h; outline: as §1
[3] = system: Influenza A virus; assay: Antiviral activity against Influenza A virus A/Virginia/ATCC3/2009(H1N1pdm) infected in MDCK cells assessed as reduction in virus-induced cytopathic effect after 3 days by microscopic method; type: functional, organism-based, Influenza A virus (A/Virginia/03/2009(H1N1)); settings: 72 h; outline: as §1
[4] = system: Influenza A virus; assay: Antiviral activity against Influenza A virus A/Virginia/ATCC3/2009(H1N1pdm) infected in MDCK cells after 3 days by MTS assay; type: functional, organism-based, Influenza A virus (A/Virginia/03/2009(H1N1)); settings: 72 h; outline: as §1
[5] = system: H3N2 subtype; assay: Antiviral activity against Influenza A virus A/HK/7/87(H3N2) infected in MDCK cells assessed as reduction in virus-induced cytopathic effect after 3 days by microscopic method; type: functional, organism-based; settings: A/Hong Kong/7/1987(H3N2), 72 h; outline: as §1
[6] = system: H3N2 subtype; assay: Antiviral activity against Influenza A virus A/HK/7/87(H3N2) infected in MDCK cells after 3 days by MTS assay; type: functional, organism-based; settings: A/Hong Kong/7/1987(H3N2), 72 h; outline: as §1
[7] = system: Influenza B virus; assay: Antiviral activity against Influenza B virus B/Ned/537/05 infected in MDCK cells assessed as reduction in virus-induced cytopathic effect after 3 days by microscopic method; type: functional, organism-based; settings: B/Ned/537/05, MDCK, 72 h
Outline: (§2)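 Semi-confluent MDCK cells were infected at an MOI of 0.0004 PFU/cell in Ultra-MDCK infection medium with 2 μg/mL TPCK-trypsin, together with compounds. After 3 days at 35 °C, CPE was scored by microscopy and confirmed by MTS formazan viability. Values are means of two to five independent tests.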

[8] = system: Influenza B virus; assay: Antiviral activity against Influenza B virus B/Ned/537/05 infected in MDCK cells after 3 days by MTS assay; type: functional, organism-based; settings: B/Ned/537/05, MDCK, 72 h; outline: as §2
[9] = system: MDCK; assay: Cytotoxicity against MDCK cells assessed as reduction in cell viability after 3 days by MTS assay; type: cell-based, Canis lupus familiaris; settings: dog, mdck, 72 h
[10] = Cytotoxicity against MDCK cells assessed as alteration in cell morphology after 3 days by microscopic method; type: cell-based, Canis lupus familiaris; settings: dog
Outline: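 Mock-infected MDCK cells were treated with compounds in parallel with the antiviral assay, 3 days at 35 °C. MCC is the concentration causing minimal change in cell morphology by microscopy. CC50 is the 50% cytotoxic concentration by MTS formazan viability assay.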

[11] = system: Human coronavirus 229E; assay: Antiviral activity against Human coronavirus 229E infected in HEL299 cells assessed as reduction in virus induced cytopathic effect after 5 days by microscopic method; type: functional, organism-based; settings: HEL 299, 120 h
Outline: (§3)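 Confluent HEL 299 cells in medium with 2% FCS were exposed to HCoV-229E (100 CCID50/well) together with compounds and held for 5 days at 35 °C. EC50 (CPE reduction) and MCC (minimal morphology change) were determined by microscopy. SI is MCC/EC50.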

[12] = Cytotoxicity against HEL299 cells assessed as changes in cell morphology after 5 days by microscopic method; type: cell-based, HEL 299; settings: human; outline: as §3
[13] = system: Human coronavirus 229E; assay: Antiviral activity against Human coronavirus 229E infected in human A549 cells assessed as reduction in virus RNA level after 3 days by qRT-PCR method; type: functional; settings: A549, 72 h
Outline: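 Confluent A549 cells were infected with HCoV-229E in 2% FCS medium with compounds present. The inoculum was removed at 1 h and compounds were kept on at 35 °C. Supernatants were harvested at day 3, lysed at 75 °C for 10 min, and viral genome copies counted by one-step qRT-PCR.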

[14] = Cytotoxicity against human A549 cells assessed as changes in cell morphology after 3 days by microscopic method; type: cell-based
Outline: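 Mock-infected A549 cells were incubated with compounds for 3 days. MCC is the concentration causing minimal change in cell morphology by microscopy.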

CCCCCCOCc1cn(CCOCCOCCOCCOCc2cn([C@H]3C(=O)N[C@@H]4Cc5ccc(c(Cl)c5)Oc5cc6cc(c5O)Oc5ccc(cc5Cl)[C@@H](O[C@@H]5O[C@H](CO)[C@@H](O)[C@H](O)[C@H]5NC(C)=O)[C@H]5NC(=O)[C@H](NC(O)[C@@H]6NC(=O)[C@@H](NC4=O)c4cc(O)cc(c4)Oc4cc3ccc4O)c3ccc(O)c(c3)-c3c(O)cc(O)cc3[C@H](C(=O)O)NC5=O)nn2)nn1 (stereo not given in full)
EC50 [1]: > 100 µM
EC50 [2]: > 100 µM
EC50 [3]: > 100 µM
EC50 [4]: > 100 µM
EC50 [5]: > 100 µM
EC50 [6]: > 100 µM
EC50 [7]: > 100 µM
EC50 [8]: > 100 µM
CC50 [9]: 51 µM
MCC at 72 h [10]: 100 µM
EC50 [11]: 44 µM
MCC at 120 h [12]: ≥ 100 µM
EC90 [13]: 25 µM
EC99 [13]: 44 µM
MCC at 72 h [14]: > 50 µM

CCCCCCCCS(=O)(=O)N[C@H]1C(=O)N[C@@H]2Cc3ccc(c(Cl)c3)Oc3cc4cc(c3O)Oc3ccc(cc3Cl)[C@@H](O[C@@H]3O[C@H](CO)[C@@H](O)[C@H](O)[C@H]3NC(C)=O)[C@H]3NC(=O)[C@H](NC(O)[C@@H]4NC(=O)[C@@H](NC2=O)c2cc(O)cc(c2)Oc2cc1ccc2O)c1ccc(O)c(c1)-c1c(O)cc(O)cc1[C@H](C(=O)O)NC3=O (stereo not given in full)
EC50 [1]: 1.9 µM
EC50 [2]: 2.5 µM
EC50 [3]: > 100 µM
EC50 [4]: > 100 µM
EC50 [5]: 2 µM
EC50 [6]: 2.4 µM
EC50 [7]: 4 µM
EC50 [8]: > 100 µM
CC50 [9]: 14 µM
MCC at 72 h [10]: 20 µM
EC50 [11]: 5.4 µM
MCC at 120 h [12]: ≥ 20 µM
EC90 [13]: 5.7 µM
EC99 [13]: 9.4 µM
MCC at 72 h [14]: > 50 µM

CCCCCCSC1=C(SCCCCCC)C(=O)N(CCOCCOCCOCCOCc2cn(C3C(=O)N[C@@H]4Cc5ccc(c(Cl)c5)Oc5cc6cc(c5O)Oc5ccc(cc5Cl)[C@@H](O[C@@H]5O[C@H](CO)[C@@H](O)[C@H](O)[C@H]5NC(C)=O)[C@H]5NC(=O)[C@H](NC(O)[C@@H]6NC(=O)[C@@H](NC4=O)c4cc(O)cc(c4)Oc4cc3ccc4O)c3ccc(O)c(c3)-c3c(O)cc(O)cc3[C@H](C(=O)O)NC5=O)nn2)C1=O (stereo not given in full)
EC50 [1]: 2 µM
EC50 [2]: 3.5 µM
EC50 [3]: 2.7 µM
EC50 [4]: 6 µM
EC50 [5]: 2 µM
EC50 [6]: 2.9 µM
EC50 [7]: 1.8 µM
EC50 [8]: 3.6 µM
CC50 [9]: 65 µM
MCC at 72 h [10]: 20 µM
EC50 [11]: 5.4 µM
MCC at 120 h [12]: ≥ 20 µM
EC90 [13]: 7.6 µM
EC99 [13]: 21 µM
MCC at 72 h [14]: > 50 µM

CCCCCCSC1=C(SCCCCCC)C(=O)N(Cc2cn(C3C(=O)N[C@@H]4Cc5ccc(c(Cl)c5)Oc5cc6cc(c5O)Oc5ccc(cc5Cl)[C@@H](O[C@@H]5O[C@H](CO)[C@@H](O)[C@H](O)[C@H]5NC(C)=O)[C@H]5NC(=O)[C@H](NC(O)[C@@H]6NC(=O)[C@@H](NC4=O)c4cc(O)cc(c4)Oc4cc3ccc4O)c3ccc(O)c(c3)-c3c(O)cc(O)cc3[C@H](C(=O)O)NC5=O)nn2)C1=O (stereo not given in full)
EC50 [1]: 3.1 µM
EC50 [2]: > 100 µM
EC50 [3]: 4 µM
EC50 [4]: 2.9 µM
EC50 [5]: 1.9 µM
EC50 [6]: 1.9 µM
EC50 [7]: 2.3 µM
EC50 [8]: 2.7 µM
CC50 [9]: 12 µM
MCC at 72 h [10]: ≥ 4 µM
EC50 [11]: 8.9 µM
MCC at 120 h [12]: ≥ 20 µM
EC90 [13]: 6.4 µM
EC99 [13]: 9.5 µM
MCC at 72 h [14]: ≥ 50 µM

CCCCSC1=C(SCCCC)C(=O)N(Cc2cn(C3C(=O)N[C@@H]4Cc5ccc(c(Cl)c5)Oc5cc6cc(c5O)Oc5ccc(cc5Cl)[C@@H](O[C@@H]5O[C@H](CO)[C@@H](O)[C@H](O)[C@H]5NC(C)=O)[C@H]5NC(=O)[C@H](NC(O)[C@@H]6NC(=O)[C@@H](NC4=O)c4cc(O)cc(c4)Oc4cc3ccc4O)c3ccc(O)c(c3)-c3c(O)cc(O)cc3[C@H](C(=O)O)NC5=O)nn2)C1=O (stereo not given in full)
EC50 [1]: 2.1 µM
EC50 [2]: 3.2 µM
EC50 [3]: 9.8 µM
EC50 [4]: 7.4 µM
EC50 [5]: > 100 µM
EC50 [6]: 4.9 µM
EC50 [7]: 2.5 µM
EC50 [8]: 3.5 µM
CC50 [9]: 28 µM
MCC at 72 h [10]: 20 µM
EC50 [11]: 5.4 µM
MCC at 120 h [12]: ≥ 20 µM
EC90 [13]: 5.9 µM
EC99 [13]: 11 µM
MCC at 72 h [14]: > 50 µM

CCCCSC1=C(SCCCC)C(=O)N([C@H]2C(=O)N[C@@H]3Cc4ccc(c(Cl)c4)Oc4cc5cc(c4O)Oc4ccc(cc4Cl)[C@@H](O[C@@H]4O[C@H](CO)[C@@H](O)[C@H](O)[C@H]4NC(C)=O)[C@H]4NC(=O)[C@H](NC(O)[C@@H]5NC(=O)[C@@H](NC3=O)c3cc(O)cc(c3)Oc3cc2ccc3O)c2ccc(O)c(c2)-c2c(O)cc(O)cc2[C@H](C(=O)O)NC4=O)C1=O (stereo not given in full)
EC50 [1]: > 100 µM
EC50 [2]: > 100 µM
EC50 [3]: 2.9 µM
EC50 [4]: 2.6 µM
EC50 [5]: > 100 µM
EC50 [6]: > 100 µM
EC50 [7]: > 100 µM
EC50 [8]: > 100 µM
CC50 [9]: 8.6 µM
MCC at 72 h [10]: 4 µM
EC50 [11]: 5.4 µM
MCC at 120 h [12]: ≥ 20 µM
EC90 [13]: 4.1 µM
EC99 [13]: 10 µM
MCC at 72 h [14]: 50 µM

CCCCCCSC1=C(SCCCCCC)C(=O)N([C@H]2C(=O)N[C@@H]3Cc4ccc(c(Cl)c4)Oc4cc5cc(c4O)Oc4ccc(cc4Cl)[C@@H](O[C@@H]4O[C@H](CO)[C@@H](O)[C@H](O)[C@H]4NC(C)=O)[C@H]4NC(=O)[C@H](NC(O)[C@@H]5NC(=O)[C@@H](NC3=O)c3cc(O)cc(c3)Oc3cc2ccc3O)c2ccc(O)c(c2)-c2c(O)cc(O)cc2[C@H](C(=O)O)NC4=O)C1=O (stereo not given in full)
EC50 [1]: > 100 µM
EC50 [2]: > 100 µM
EC50 [3]: > 100 µM
EC50 [4]: > 100 µM
EC50 [5]: > 100 µM
EC50 [6]: > 100 µM
EC50 [7]: > 100 µM
EC50 [8]: > 100 µM
CC50 [9]: 9.8 µM
MCC at 72 h [10]: 4 µM
EC50 [11]: 5.4 µM
MCC at 120 h [12]: ≥ 20 µM
EC90 [13]: 5.8 µM
EC99 [13]: 9.4 µM
MCC at 72 h [14]: 50 µM
